Bioassay records as filed in PubChem.
Most compounds without a hit are left out; they make up all but 2.8% or so of the library.
NPY-Y1 PAM-ag: NPY-Y1 receptor potentiators or agonists, primary screen, cell-based; Neuropeptide Y receptor type 1 (Homo sapiens), P25929; NPY-Y1 expressing cells, potentiator/agonist activation; activation, % at 3.6 µM; hit rate 0.37% among 220,000; in the data active = activation above about 33%, passing the limit was not always enough;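 also: cells stimulated with NPY at EC10 then isoproterenol at EC100; 0% = low agonist plus stimulus and 100% = saturating agonist plus stimulus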
NPY Y2 blocker: NPY-Y2 receptor antagonists, primary screen, cell-based | Neuropeptide Y receptor type 2 (Homo sapiens), P49146 | hit rate 0.99% among 140,000 | NPY-Y2 expressing cells, antagonist mode | inhibition, % at 2.7 µM; in the data active = inhibition above about 17%;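 also: 0% = vehicle with agonist challenge and 100% = reference antagonist with challenge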
Target sequence (P49146 whole entry, looked up): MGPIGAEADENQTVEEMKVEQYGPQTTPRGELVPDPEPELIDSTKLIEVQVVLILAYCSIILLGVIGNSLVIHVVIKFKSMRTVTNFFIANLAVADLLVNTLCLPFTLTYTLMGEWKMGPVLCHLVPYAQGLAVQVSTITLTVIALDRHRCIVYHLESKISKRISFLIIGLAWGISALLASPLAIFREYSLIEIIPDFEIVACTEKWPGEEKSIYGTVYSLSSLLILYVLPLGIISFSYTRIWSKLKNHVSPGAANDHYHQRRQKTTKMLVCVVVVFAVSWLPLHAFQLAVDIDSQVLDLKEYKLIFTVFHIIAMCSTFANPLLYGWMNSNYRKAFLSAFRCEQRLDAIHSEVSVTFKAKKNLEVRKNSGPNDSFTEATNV
NPY-Y2 PAM-ag: NPY-Y2 potentiators or agonists, primary screen, cell-based | cells expressing NPY-Y2, potentiator/agonist read-out | activation, % at 3.6 µM | hit rate 0.45% among 220,000; in the data active = activation above about 27%;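 also: cells stimulated with NPY near EC25 plus isoproterenol at EC100; 0% = vehicle plus submaximal agonist and 100% = vehicle plus saturating agonist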
NPY Y1 blocker: NPY-Y1 receptor antagonists, primary screen, cell-based; hit rate 1% among 200,000; inhibition, % at 3.6 µM; HEK293-CNG Y1 cells, membrane potential fluorescence; NPY at EC95, then isoproterenol; Neuropeptide Y receptor type 1 (Homo sapiens), P25929;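 active = inhibition above the campaign mean inhibition of all tested compounds plus 3 SD, cut at about 20% in these data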;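 also: 0% = DMSO wells given NPY plus isoproterenol and 100% = isoproterenol alone without NPY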
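Test system – HEK293 Y1/CNG channel cell line · Also added – NPY agonist 25 nM, then isoproterenol 1 µM plus Ro 20-1724 25 µM · Compound dosing – one concentration, 3.6 µM, in 0.4% DMSO · Schedule – compound incubation 1 h at room temperature, readout 45 min post-stimulation · Technique – fluorescence, membrane potential probe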
Measles CPE: compounds protecting cells from measles virus cytopathic effect, primary screen, measles RdRp inhibitor project, single point, MLSMR library, absorbance; protection (pct of control), % at 4 µM; hit rate 1.5% among 140,000; Measles virus-infected cells, CPE protection; in the data active = protection mostly above about 24%, no sharp cut-off; inactive = mostly below about 26%
Rad51 HR inh: human RAD51 strand exchange inhibitors, primary screen, biochemical, fluorescence; DNA repair protein RAD51 homolog 1 (Homo sapiens), Q06609; inhibition, % at 10 µM; hRad51 DNA strand exchange, fluorescence dequenching; hit rate 0.085% among 200,000; AID 1385, 2008;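 active = inhibition above 40% at the single screening dose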;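 also: 0% = DMSO control wells and 100% = blanks with heterologous ssDNA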
Target sequence (Q06609 whole entry, looked up): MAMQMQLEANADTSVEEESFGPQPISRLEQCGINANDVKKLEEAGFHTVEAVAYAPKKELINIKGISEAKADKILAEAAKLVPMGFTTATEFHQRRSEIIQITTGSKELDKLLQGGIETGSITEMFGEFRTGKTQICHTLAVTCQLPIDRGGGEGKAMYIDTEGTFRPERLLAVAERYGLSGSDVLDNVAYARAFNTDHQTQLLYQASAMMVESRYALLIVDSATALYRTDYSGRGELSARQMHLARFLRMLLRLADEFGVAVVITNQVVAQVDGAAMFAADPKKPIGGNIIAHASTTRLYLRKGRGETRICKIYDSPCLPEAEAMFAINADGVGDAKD
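material = hRad51 filaments on single-stranded DNA | timing = filaments 15 min 37 °C, then compound 30 min | signal = FRET fluorescence dequenching, excitation 485 nm, emission 520 nm | benchmarks = control wells and blank wells on each plate | evaluation = percent inhibition relative to plate controls and blanks | compound = 10 µM final, single point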
* marks the source's active call; other numbers are inactive results; nt = not tested or not shown.

SMILES | NPY-Y1 PAM-ag | NPY Y2 blocker | NPY-Y2 PAM-ag | NPY Y1 blocker | Measles CPE | Rad51 HR inh
Cn1nc2c3ccccc3n(Cc3ccccc3)c2nc1=S | -71 | nt | 1 | nt | nt | -13
OCC1(CCc2ccccc2)CCN(Cc2cccn2-c2cccnc2)CC1 | -9 | nt | 2 | 4 | nt | -13
COc1cc(/C=N/OCC(=O)Nc2cc(C)on2)ccc1OCc1ccccc1 | -17 | 3 | 7 | -1 | 75* | -11
Cc1ccc(C(=O)Nc2ccc3nc(C)sc3c2)s1 | -17 | 2 | 7 | 7 | 60* | 5
CCCCNC(=O)c1onc(CSc2ccccc2CC)c1C(=O)O | -22 | 14 | -51 | 21* | 18 | 4
O=C(NCC1CCCO1)c1onc(CSc2ccccc2)c1C(=O)O (centres undefined) | 15 | 2 | -11 | 4 | 5 | 1
CC1(C)CC1C(=O)Nc1ccc([N+](=O)[O-])cc1Br (centres undefined) | -14 | 4 | -16 | 4 | 11 | -6
Cc1ccc(OCc2ccc(C(=O)NN)o2)c([N+](=O)[O-])c1 | 17 | nt | -8 | nt | nt | -1
COC(=O)[C@@H](NC(=O)Nc1ccc(S(N)(=O)=O)cc1)C(C)C | -20 | -2 | -9 | -1 | 31* | nt
c1ccc(CCN(Cc2ccccc2)C2CCN(C3CCCC3)CC2)cc1 | -14 | nt | -48 | 21* | nt | nt
COc1cc(C2/C(=C(/O)c3ccccc3)C(=O)C(=O)N2c2ccccn2)ccc1O (centres undefined) | 4 | nt | -5 | -4 | nt | -2
CCOC(=O)C1CCCN(C(=O)c2cc(-c3ccc(C)cc3)nc3ccccc23)C1 (centres undefined) | -17 | nt | 0 | 7 | nt | 13
O=Cc1ccc(-n2nncc2-c2ccc([N+](=O)[O-])cc2)cc1 | -5 | nt | -3 | 1 | nt | -8
N=C1C(c2nc3ccccc3[nH]2)=C(O)CN1NC(=O)COc1cccc(F)c1 | -17 | 2 | 5 | -3 | 10 | 17
O=C(N/N=C/c1ccc(F)cc1)c1sccc1OCc1ccc(F)cc1 | -50 | 23* | -39 | 11 | 5 | 0
CCOCCCNC(=O)c1ccc(N2CCCC2)c(NS(=O)(=O)c2ccc(C)cc2)c1 | 58* | nt | 33* | -9 | nt | -3
CCOC(=O)CCN(Cc1sccc1C)S(=O)(=O)c1ccc(F)cc1 | -2 | 12 | -11 | 4 | 12 | 9
CCOC(=O)C1(CC2CCCCO2)CCN(Cc2nccn2-c2cccc(C)c2)CC1 (centres undefined) | 1 | nt | -4 | 8 | nt | -51
Cc1ccccc1C(=O)N/N=C/c1ccc([N+](=O)[O-])s1 | 3 | -1 | 1 | 2 | 44* | 9
CCOc1ccccc1NC(=S)N1CCC(NC(=O)NC23CC4CC(CC(C4)C2)C3)CC1 | 4 | -2 | -5 | -6 | nt | 1
COC(=O)C1=C(C)NC(=O)C1(NC(=O)CN1CCCC1=O)C(F)(F)F (centres undefined) | -11 | 4 | 2 | 3 | 41* | 8
O=c1c2ccccc2c(=O)n(Cc2ccccc2)n1Cc1ccccc1 | -26 | 6 | -1 | 1 | 17 | 1
CCOC(=O)c1cnc2ccc(OCC)cc2c1N(C)Cc1ccccc1 | -51 | 35* | -18 | 31* | 16 | 0
COc1ccc(/C=N/n2c(C)nc3sc(C)c(C)c3c2=O)cc1 | -25 | nt | -19 | nt | nt | -8
O=C(CN1CCN(Cc2ccc(Cl)cc2)CC1)N/N=C/c1cccs1 | -10 | nt | 6 | nt | nt | nt
SMILES | NPY-Y1 PAM-ag | NPY Y2 blocker | NPY-Y2 PAM-ag | NPY Y1 blocker | Measles CPE | Rad51 HR inh
Cc1ccc(S(=O)(=O)N(C)CC(=O)Nc2nc3ccccc3s2)cc1 | -26 | 3 | 12 | -3 | 7 | -1
CNC(=O)OCc1cccc(COC(=O)NC)n1 | 21 | 1 | 2 | -5 | 46* | 3
Cc1cc(C(=O)CCl)c(C)n1CCc1ccc(F)cc1 | 4 | nt | 0 | -1 | nt | -1
CCN(CC)c1ccc(/C=C(/C#N)c2nc3ccccc3[nH]2)c(OC(C)C)c1 | 40 | 2 | 16 | 1 | 7 | -308
O=C1CC(NC23CC4CC(CC(C4)C2)C3)C(=O)N1c1ccc2c(c1)OCO2 (centres undefined) | -5 | 2 | 4 | 8 | 32* | -4
CCCN(CCC)c1nc2ccccc2n2c(C)nnc12 | -11 | 7 | -9 | 8 | 44* | -4
CCOc1cc(/C=N/NC(=O)c2ccncc2)cc(Cl)c1OS(C)(=O)=O | 2 | -1 | -8 | -4 | 5 | 4
COc1ccccc1CNC(=O)CCC(=O)Nc1nnc(C(C)C)s1 | -12 | 2 | -7 | -1 | 18 | -32
Cc1cc(NC(=O)CCC2CCCCC2)no1 | 10 | 2 | 14 | -1 | 12 | 6
COc1cc(NC(=O)CSc2nnc(NC(C)C)s2)cc(OC)c1OC | -13 | nt | 2 | 2 | nt | 4
C/C(Cc1ccccc1)=N\NC(=O)CNC(=O)c1ccc(Cl)cc1Cl | -15 | nt | -3 | nt | nt | -24
CC/C(=N\Nc1ccc([N+](=O)[O-])cc1)c1ccccc1 | 21 | nt | 4 | -5 | nt | -2
O=C(CCCOc1ccccc1)Nc1ccc(Br)cc1 | -21 | 5 | -33 | 22* | nt | -14
CC1=C(C(=O)Nc2cccc(F)c2)C(c2ccsc2)C2=C(CC(C)(C)CC2=O)N1 (centres undefined) | -8 | 5 | 1 | 11 | 9 | nt
CC(C)NCC(O)COc1ccc(CCOCC2CC2)cc1 (centres undefined) | 96* | 1 | 92* | -12 | 4 | -5
CCCC[C@@H]1CCCO[C@@](C(=O)NCc2ccccn2)(C(F)(F)F)C1 | nt | nt | nt | nt | nt | -10
CSC1=NC(C)(C)CC2(C)Nc3ccccc3N12 (centres undefined) | -9 | 3 | 8 | -1 | 18* | 5
CCC(C)(C(=O)NC1CCCC1)N(Cc1cccs1)C(=O)c1ccccn1 (centres undefined) | -18 | nt | -5 | 16 | nt | 5
CC1(C)Cc2cccc(OCC(O)CN3CCN(c4ccccn4)CC3)c2O1 (centres undefined) | 104* | 1 | 91* | -15 | 28 | -10
COc1cccc(/C=N\NC(=O)Cn2nnc3ccccc32)c1O | -12 | nt | -7 | 2 | nt | -5
c1ccc(CCCNCC2COc3ccccc3O2)cc1 (centres undefined) | -7 | nt | -5 | 18 | nt | -8
Cn1c2c(c(=O)n(C)c1=O)C(C(F)(F)F)(C(F)(F)F)N=C(c1ccccc1Cl)N2 | -5 | -1 | 11 | -2 | 12 | 3
O=C(O)Cc1ccc2c(c1)N(S(=O)(=O)c1cccc(C(F)(F)F)c1)CC(C(=O)O)O2 (centres undefined) | -8 | -1 | 2 | 9 | 43* | -1
Cc1ccc(NC(=O)COC(=O)Cn2nc(C)c([N+](=O)[O-])c2C)c([N+](=O)[O-])c1 | -7 | 5 | -1 | -4 | 40* | -4
O=C(N/N=C/c1ccc(Cl)cc1)c1sccc1OCc1ccc(F)cc1 | -227 | 113* | -153 | 109* | 4 | -2
CCOC(=O)CSc1nc2ccc(NC(C)=O)cc2s1 | 72* | -1 | 58* | -9 | 4 | -2
